The list is not random: actives were taken first. Their share in the collection is about 5.7%.
Mdm2 MdmX PPI: disrupts the human Mdm2-MdmX interaction | inhibition, % at 8 µM | O15151+Q00987 | SaOS-2 split-luciferase Mdm2/MdmX complementation, luminescence | hit rate 3% among 330,000 | AID 485346;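 active means inhibition of at least 50% at 8 µM in the primary screen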
T cruzi inh: blocks replication of Trypanosoma cruzi; T. cruzi beta-gal in NIH3T3, luminescence, 90 h; inhibition, % (no concentration beside the values); hit rate 1.4% among 300,000;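 active means mean inhibition across valid replicates above about 55%, limit read from the data; inconclusive means mean below that limit but half or more replicates reach it; inactive means mean below it, under half of replicates reach it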;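 further: signal also drops with host cell toxicity which is not excluded here; 0% = plate median of DMSO wells and 100% = zero luminescence signal; higher percent means less beta-gal luminescence so fewer parasites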
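System – NIH/3T3 host cells with β-galactosidase reporter T. cruzi · Doses – single 50 nL compound addition per well in DMSO · Reagent – 5000 T. cruzi trypomastigotes/well · Medium – Low-serum DMEM with 2% FBS · Timing – ≥90 h infection period, 3 h prior cell attachment · Evaluation – parasite load inhibition, % · Technique – GalScreen luminescence, 60 min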
Calb FLC: affects C. albicans growth with fluconazole. C. albicans CaCi-2 (fluconazole-resistant clinical isolate) + fluconazole, Alamar Blue growth, 48 h. growth inhibition, % (concentration not given with the values). hit rate 0.57% among 300,000. AID 1979;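 active means growth inhibition above about 58% in most replicates, limit read from the data, passing the limit was not always enough; inconclusive means exactly half the replicates above a set limit; inactive means most replicates below a set limit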;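 further: all wells also contain fluconazole at 8 µg/ml as a sub-toxic cotreatment; 0% = median of DMSO wells and 100% = median of geldanamycin control wells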
Beta apoptosis: beta cell apoptosis inhibition | INS-1E cytokine-induced death, ATP luminescence, 48 h; percent of positive-control rescue, neutral wells zero | protection from apoptosis, % (concentration not given with the values) | hit rate 0.8% among 300,000 | AID 435005;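 active means Every replicate reaches about 75%, or at least half do and their mean reaches it too, limit read from the data; inconclusive means At least half of replicates reach the limit but their mean does not; inactive means Under half of replicates reach the limit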;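 further: 0% = cytokine-treated negative control wells and 100% = positive control rescue; higher means more ATP so stronger rescue from cytokine killing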
SKKanGAS inh: blocks kanamycin growth of S. pyogenes SKKanGAS strain; BacTiter-Glo, 6 h; inhibition, % at 7.5 µM; hit rate 1.3% among 300,000; AID 1662;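 active means mean replicate score, as percent of positive control median, at least 50; inconclusive means mean below 50 but one replicate at or above 50; inactive means mean and every replicate below 50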;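 further: strain carries kanamycin resistance gene driven by streptokinase promoter and grows in 40 µg/ml kanamycin; loss of luminescence reflects streptokinase promoter inhibition or plain growth inhibition; 0% = median of DMSO wells and 100% = positive control at its reference dose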
CSC inhib: blocks cancer stem cells; cancer stem cell-like cells viability, luminescence; hit rate 1.1% among 300,000; inhibition, % at 7.5 µM; in the data active means inhibition above about 75%; inconclusive means no clear call, values can overlap the other calls; tested in HMLE shEcad cells
Active calls of the source: *; ? = inconclusive; . = no result shown.

SMILES | Mdm2 MdmX PPI | T cruzi inh | Calb FLC | Beta apoptosis | SKKanGAS inh | CSC inhib
Cc1ccc(C(=O)Nc2nc(-c3ccccc3)c(-c3ccccc3)o2)cc1 | 35 | 59* | 13 | 21 | 113* | .
CCOc1ccc(NC(=O)c2ccncc2)cc1 | -5 | -1 | 15 | . | -12 | 4
Cc1cc(C)c(OCC(=O)Nc2ccccc2N2CCCCC2)c(C)c1 | 20 | 32 | 0 | 8 | 80* | -6
COC(=O)c1ccc(CNC(=O)Cn2cnc3c(NCc4ccccc4)ncnc32)cc1 | 27 | . | . | . | . | .
CCCc1nc2sc3ccccc3c(=O)c2c(=O)n1Cc1ccc(OC)cc1 | 30 | 22 | 7 | 100* | 41 | -5
O=S(=O)(Nc1ccc(Cl)cn1)c1ccc(F)cc1 | -14 | 0 | 21 | -1 | -4 | -20
Cc1cccc(NS(=O)(=O)c2ccc(C3CCCCC3)cc2)c1 | 33 | 15 | -1 | 64 | 108* | ?
COc1ccc(-c2cc3cc(OC)c(OC)cc3c(C)n2)cc1C | -2 | -1 | -6 | 2 | -5 | 8
CCOc1ccccc1CN1CCCC(CNS(=O)(=O)c2ccc(OC)cc2)C1 (configuration not stated) | 15 | 2 | 21 | 16 | -6 | 32
O=C1/C(=C\c2ccco2)SC(=S)N1Cc1ccccc1 | 39 | -2 | 4 | -11 | 38 | -19
Cc1nn(-c2ccccc2)c(C)c1C(=O)Nc1nnc(-c2ccco2)o1 | 3 | -19 | 84* | 4 | 6 | 15
CCN(CC)C(=O)CNC(=S)N(CCCN1CCOCC1)Cc1cccs1 | -3 | -22 | -34 | -8 | -7 | 11
C=CCc1ccccc1OCC(O)CNC(=O)c1ccccc1C(=O)O (configuration not stated) | 19 | -1 | -5 | 1 | -5 | -4
Cc1[nH]c2ccc(F)cc2c1CCN(Cc1cccnc1)C(=S)Nc1ccc(F)cc1 | 28 | 61* | 1 | -7 | -1 | -1
CCCc1[nH]n(-c2nc3ccccc3s2)c(=O)c1C=NCCCOC | 11 | 11 | -3 | -6 | 1 | -10
CN(C(=O)COc1cccc(C#N)c1)C1CCS(=O)(=O)C1 (configuration not stated) | 21 | . | . | -1 | . | .
CN1CCN(/N=C/c2cccc(Cl)c2Cl)CC1 | 7 | 62* | -9 | -8 | 6 | .
CC(=O)N1CCOCCOCCN(C(C)=O)CCOCCOCC1 | 5 | -30 | 102* | -4 | -1 | -2
CCOC(=O)N1CCN(C(=O)c2ccc3c(=O)n(CCC4=CCCCC4)c(=S)[nH]c3c2)CC1 | 12 | 11 | 1 | 3 | 67* | -15
CC(C)(C)[C@@H]1COC(=O)[C@H](Cc2ccc(F)cc2)CC/C=C\C[C@@H](CC(=O)NCCO)C(=O)N1 | -1 | . | . | . | . | .
c1ccc(-c2noc(-c3ccccc3-c3ccccc3)n2)cc1 | 11 | 7 | 1 | 1 | 75* | 9
N#CC1=C(N)Oc2cc(N)ccc2C1c1ccsc1 (configuration not stated) | 11 | -18 | -2 | -3 | 1 | -2
O=C(c1cc(-c2ccc(Br)cc2)n[nH]1)N1CCN(C(=O)c2ccccc2Br)CC1 | 5 | 38 | 11 | . | 1 | -4
CCOc1ccc(-c2nc(N)ncc2-c2ccc(OC)cc2)c(O)c1 | 39 | 27 | -4 | -11 | -5 | 9
COc1cccc(/C=N/NC(=S)Nc2cccc(S(=O)(=O)N(C)C)c2)c1 | 0 | -5 | -9 | -1 | -1 | -6
SMILES | Mdm2 MdmX PPI | T cruzi inh | Calb FLC | Beta apoptosis | SKKanGAS inh | CSC inhib
COc1ccc(SCCc2ccncc2)cc1 | -19 | 70* | 29 | 8 | 0 | -6
CCN(CCNC(=O)C1CCCN(Cc2nc(-c3ccc(OC)cc3)oc2C)C1)c1ccccc1 (configuration not stated) | 48 | 62* | -21 | 0 | 1 | 2
O=C(Cc1cccs1)Nc1cccc(-c2nc3cc4ccccc4cc3[nH]2)c1 | . | 37 | 23 | 30 | 72* | 99*
CCCCN(CC)CCNC(=O)c1ccc2c(Cl)c3c(nc2c1)CCC3 | 39 | 2 | -7 | -2 | -1 | 15
Cc1ccc(CNC(=O)C2CCCN(S(=O)(=O)c3cccc4nonc34)C2)cc1 (configuration not stated) | 40 | -7 | 7 | 1 | 13 | -1
C/C(=N\NC(=S)NCCc1ccccc1)c1ccc(Cl)cc1Cl | 11 | . | -10 | 4 | 91* | 57
O=C(c1cc(COc2cccc(C(F)(F)F)c2)on1)N1CCC(c2ccncc2)CC1 | 26 | 23 | ? | 111* | -23 | 31
O=C(Nc1cccc(-c2cc3ccccc3oc2=O)c1)c1ccc(Br)o1 | 4 | 21 | -3 | 5 | 9 | -10
O=c1c(Cl)c(N2CCN(c3ccc(F)cc3)CC2)cnn1C12CC3CC(CC(C3)C1)C2 | 25 | 63* | -3 | 4 | 2 | 51
CCCCNC1=CC(=O)C(=O)c2ccccc21 | -11 | 39 | ? | 99* | 1 | 8
O=C(Nc1nc2ccccc2[nH]1)c1ccc(OC(F)F)cc1 | -35 | 14 | 2 | 22 | . | 8
Cc1ccc(CNC(=S)NC2CCC(C(C)(C)C)CC2)cc1 (configuration not stated) | 23 | 17 | 20 | 5 | 66* | 21
O=C(CCC(=O)N1CCOCC1)NCc1cccc(C(F)(F)F)c1 | 8 | . | . | -1 | . | .
Brc1ccc(OCc2ccccc2)c(CNCc2ccncc2)c1 | 15 | 56* | -10 | 1 | 1 | 4
COCCN(C(=O)COC(=O)c1ccc(C)s1)c1c(N)n(Cc2ccccc2)c(=O)[nH]c1=O | 19 | -12 | -1 | -1 | -1 | -17
CCCCN1C(=O)Cc2c1nc(N)c1c(N)nc(N(CCC)CCC)c(C#N)c21 | . | 74* | 9 | 40 | 15 | 5
CCn1ncc(NC(=O)Nc2cccc(C(F)(F)F)c2)c1C(N)=O | 18 | 12 | -3 | -4 | . | -15
O=C(NNC(=S)NC(=O)c1ccc(Br)cc1)c1cccc([N+](=O)[O-])c1 | 9 | -21 | -12 | 1 | 102* | 6
Cc1ccc(C)c(NC(=S)NNC(=O)c2csc(C(C)C)c2)c1 | -30 | 13 | 92* | -4 | -11 | 1
CCOc1ccc2nc(NC(=O)Cn3c(C)csc3=O)sc2c1 | 12 | . | . | . | . | .
COc1ccc2cc(C(C)C(=O)NC3CCC(O)CC3)ccc2c1 (configuration not stated) | 7 | 13 | -12 | 4 | 2 | -3
Cc1cccc(/C=C(\c2nc3ccccc3[nH]2)S(=O)(=O)c2ccccc2)c1 | . | 47 | 36 | . | 3 | .

Screening results deposited in PubChem BioAssay by several laboratories.
